Laboratory results from PubChem BioAssay.
Records with an inconclusive call do not appear.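 The calls were made as follows, unless noted: active = viability at or below 27.92% in each of two runs, the all-compound median minus 4 SD; inconclusive = no clear call, values can overlap the other calls; inactive = the rest.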

How the values were obtained:
[1] = OD615 S. cerevisiae growth inhibition, permissive medium, pilot counter-assay, permissive growth control for S. cerevisiae lifespan shortening project (AID 705;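 active = growth inhibition above 25% in both replicates, a cutoff set 3 SD above the mean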); details: OD615, 24 h, at 10 µM, active compounds read high
Procedure, shortened: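 assay system = Saccharomyces cerevisiae strain carrying genetically modified DeaD replicative-lifespan system | technique = absorbance (optical density) at 615 nm | buffer or medium = permissive raffinose/galactose medium | timing = cells pre-grown 4 h, then 24 h compound exposure, 30 °C humidified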

[2] = Restrictive medium S. cerevisiae growth inhibition, OD615, pilot screen of yeast lifespan reduction project, restrictive growth control (AID 706;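 active = growth inhibition above a set limit, 3 SD over mean compound inhibition, in both replicates, cut at about 43% in these data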;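 also: modified DeaD lifespan yeast strain shifted to restrictive glucose medium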); details: OD615, 48 h, at 10 µM, active compounds read high
Procedure, shortened: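 System: modified S. cerevisiae. Buffer or medium: CSMM-D glucose medium. Incubation: 4 h pre-growth plus 48 h compound exposure, 30 °C. Detection: absorbance (optical density) measured at 615 nm.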

[3] = viability gain of MRP-1-high H69AR cells under doxorubicin, pilot screen, MRP-1 activator project, CellTiter-Glo, duplicate (AID 807;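 active = viability increase at or above a cutoff of the median across tested compounds plus 3 SD, cut at about 8.5% in these data, passing the limit was not always enough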;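 also: compound pretreatment 18-22 h then 72 h combined with doxorubicin; 0% = doxorubicin alone and 100% = vehicle without doxorubicin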); details: H69AR viability with doxorubicin, CellTiter-Glo luminescence; at 10 µM; active compounds read high
[4] = growth suppression of beta-catenin knockout HCT116, pilot screen, human colon tumor cells (AID 823;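 active = cell viability at or below a set limit in both duplicate runs, the limit being the all-compound median minus 4 SD, cut at about 23% in these data, passing the limit was not always enough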;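 also: 0% = wells killed by 20 µM Hyamine and 100% = untreated DMSO cell wells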); details: CellTiter-Glo, 60 h, at 10 µM, active compounds read low
[5] = growth suppression of PTEN-deleted HCT116, pilot screen, cell-based, HCT116 clonal line, CellTiter-Glo (AID 824); details: 60 h, at 10 µM, active compounds read low;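 also: 0% = 20 µM Hyamine control and 100% = vehicle cell control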
[6] = inhibitors of the yeast RAM network, pilot screen, dse1pr::URA3 reporter, 5-FOA selection (AID 869;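 active = inhibition over a set limit, the all-compound mean plus 3 SD, in both replicate runs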;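 also: 0% = DMSO wells with no growth and 100% = 10 µM 1-NA-PP1 with full growth; RAM network block rescues cells from 5-FOA so hits raise OD615 growth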); details: S. cerevisiae dse1pr::URA3 5-FOA growth, OD615, 2 d; at 10 µM; active compounds read high; strain carries analog-sensitive mutant Cbk1 kinase
[7] = RAM signaling pathway blockade in yeast – S. cerevisiae, Pdr1DBD-CYC8 efflux-inhibited sensitized strain, primary screen (AID 1298;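 active = RAM network inhibition above 8.4% in each of two replicates, 3 SD over the compound average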;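 also: 0% = DMSO untreated cells without growth and 100% = 10 µM 1-NA-PP1 full growth; higher means more yeast growth rescued from 5-FOA killing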); details: S. cerevisiae cbk1-as DSE1-URA3 strain, 5-FOA growth OD615, 2 d; at 50 µM; active compounds read high

CCCCNC(=O)c1cc2c(=O)n3cccc(C)c3nc2n1C
inactive: growth inhibition [1] -8.58% | growth inhibition [2] -6.39% | viability increase [3] -4.36% | viability [4] 89.4% | viability [5] 87.5% | inhibition [6] 0.93% | RAM network inhibition [7] 2.87%

CCN1CCN(C(=O)c2cc3c(-c4ccc(Cl)cc4)nn(C)c3s2)CC1
inactive: growth inhibition [1] -4.23% | growth inhibition [2] 16% | viability increase [3] -7.68% | viability [4] 38.5% | viability [5] 52.7% | inhibition [6] 2.21% | RAM network inhibition [7] 1.3%

O=C(Nc1nnc(C2CC2)s1)c1cc(-c2ccccc2)nn1-c1ccccc1
inactive: growth inhibition [1] 2.87% | growth inhibition [2] 30.2% | viability increase [3] -0.61% | viability [4] 76.6% | viability [5] 71.9% | inhibition [6] 2.71% | RAM network inhibition [7] 3.62%

O=C(O)C1CCC(=O)N1C1c2ccccc2Oc2ccccc21 (configuration not stated)
inactive: growth inhibition [1] 4.23% | growth inhibition [2] 4.63% | viability increase [3] 0.41% | viability [4] 96% | viability [5] 98.9% | inhibition [6] 0.57% | RAM network inhibition [7] 5.25%

CC(OC(=O)c1cc[n+]([O-])cc1)C(=O)Nc1ccc(Cl)cn1 (configuration not stated)
inactive: growth inhibition [1] 0.77% | growth inhibition [2] 0.53% | viability increase [3] -1.44% | viability [4] 102% | viability [5] 98.3% | inhibition [6] 1.23% | RAM network inhibition [7] 1.61%

O=C(CSc1cn(Cc2ccccc2)c2ccccc12)Nc1nccs1
inactive: growth inhibition [1] -7.55% | growth inhibition [2] 3.57% | viability increase [3] 1.89% | viability [4] 88.8% | viability [5] 85.4% | inhibition [6] 1.73% | RAM network inhibition [7] 0.83%

COCCn1c(SCC(=O)N2CCN(c3ccccc3)CC2)nc2c(c1=O)SC(C)C2 (configuration not stated)
inactive: growth inhibition [1] 10.7% | growth inhibition [2] 10.7% | viability increase [3] -3.54% | viability [4] 103% | viability [5] 92.9% | inhibition [6] 1.65% | RAM network inhibition [7] 2.75%

CCOc1ccc(C2N(c3ccc(F)cc3)C(=O)C3CCCN32)cc1 (configuration not stated)
inactive: growth inhibition [1] -6.9% | growth inhibition [2] -2.44% | viability increase [3] -0.91% | viability [4] 94.3% | viability [5] 91.2% | inhibition [6] 2.38% | RAM network inhibition [7] 4.43%

N=C1C(c2nc3ccccc3c(=O)[nH]2)=C(O)CN1CCc1ccccc1
inactive: growth inhibition [1] 2.17% | growth inhibition [2] -7.82% | viability increase [3] -3.19% | viability [4] 93.6% | viability [5] 87.2% | inhibition [6] 0.995% | RAM network inhibition [7] 3.92%

CCCCSCc1[nH]c(=O)[nH]c1C(=O)CCCCC(=O)OCC
inactive: growth inhibition [1] -12.8% | growth inhibition [2] -1.29% | viability increase [3] -3.65% | viability [4] 99.4% | viability [5] 100% | inhibition [6] 0.975% | RAM network inhibition [7] 2.54%

COc1ccc(OC)c(CNC(=O)CCc2nc(-c3cccs3)no2)c1
inactive: growth inhibition [1] 2.87% | growth inhibition [2] 11.3% | viability increase [3] -2.92% | viability [4] 98% | viability [5] 93.4% | inhibition [6] 1.71% | RAM network inhibition [7] 2.56%

CCN(Cc1ccccc1)C(=O)CSc1nc(C)cc(C)c1C#N
inactive: growth inhibition [1] -12.8% | growth inhibition [2] -2.79% | viability increase [3] 4.58% | viability [4] 104% | viability [5] 87.3% | inhibition [6] 2.48% | RAM network inhibition [7] 0.99%

CC(=O)SCCC(=O)N1C(C)CCCC1C(=O)O (configuration not stated)
inactive: growth inhibition [1] -1.05% | growth inhibition [2] -7.75% | viability increase [3] -0.97% | viability [4] 95.9% | viability [5] 102% | inhibition [6] 0.62% | RAM network inhibition [7] 5.78%

COCCSc1nc2c(c(=O)[nH]c(=O)n2C)n1CCC(C)C
inactive: growth inhibition [1] -19.7% | growth inhibition [2] -18.9% | viability increase [3] -1.88% | viability [4] 103% | viability [5] 97.3% | inhibition [6] 1.55% | RAM network inhibition [7] 2.8%

Cn1c(C(=O)NCCc2ccsc2)cc2c(=O)n(C)c3ccccc3c21
inactive: growth inhibition [1] -13.2% | growth inhibition [2] -8.68% | viability increase [3] -4.49% | viability [4] 105% | viability [5] 92.2% | inhibition [6] 2.64% | RAM network inhibition [7] 4.41%

COc1ccccc1N1CCN(C(CNC(=O)C2CCCCC2)c2cccnc2)CC1 (configuration not stated)
inactive: growth inhibition [1] -3.31% | growth inhibition [2] -3.02% | viability increase [3] 1.93% | viability [4] 90.1% | viability [5] 94.4% | inhibition [6] 0.775% | RAM network inhibition [7] 3.85%

C=CCn1c(=O)c(C(=O)Nc2ccccc2OC)c(O)c2ccccc21
inactive: growth inhibition [1] 1.44% | growth inhibition [2] -2.46% | viability increase [3] -2.69% | viability [4] 104% | viability [5] 90.1% | inhibition [6] 2.31% | RAM network inhibition [7] 1.39%

Cc1ccc(C)c(NC(=O)C2CC=CCC2C(=O)O)c1 (configuration not stated)
inactive: growth inhibition [1] 3.24% | growth inhibition [2] 5.03% | viability increase [3] -0.5% | viability [4] 101% | viability [5] 104% | inhibition [6] 1.96% | RAM network inhibition [7] 4.68%

C=CCn1c(SCC(=O)N2CCN(c3ccc(F)cc3)CC2)nnc1-c1ccco1
inactive: growth inhibition [1] 3.6% | growth inhibition [2] 1.48% | viability increase [3] -2.41% | viability [4] 60.7% | viability [5] 73.1% | inhibition [6] 1.71% | RAM network inhibition [7] 11.3%

Cn1c(=O)c2cc(NCc3ccccc3)nnc2n(C)c1=O
inactive: growth inhibition [1] -12.8% | growth inhibition [2] -9.73% | viability increase [3] -2.1% | viability [4] 67.5% | viability [5] 58.8% | inhibition [6] 0.38% | RAM network inhibition [7] -0.94%

CCCCNC(=O)c1cc2c(-c3ccc(Cl)cc3)nn(C)c2s1
inactive: growth inhibition [1] 3.71% | growth inhibition [2] 6.75% | viability increase [3] -5.53% | viability [4] 89.9% | viability [5] 88.7% | inhibition [6] 3.1% | RAM network inhibition [7] 4.05%

O=C(NCCN1CCOCC1)c1ccc2c(c1)N(Cc1ccccc1)CCS2
inactive: growth inhibition [1] -1.33% | growth inhibition [2] -3.97% | viability increase [3] -2.25% | viability [4] 93.2% | viability [5] 94.5% | inhibition [6] 1.02% | RAM network inhibition [7] 6.44%

COc1ccc(OCCNS(=O)(=O)c2ccccc2)cc1
inactive: growth inhibition [1] -18.1% | growth inhibition [2] -18.5% | viability increase [3] 0.87% | viability [4] 94.5% | viability [5] 97.2% | inhibition [6] 0.965% | RAM network inhibition [7] 1.42%

COc1cc(-c2nc(-c3cccc(C)c3)no2)cc(OC)c1OC
inactive: growth inhibition [1] -5.34% | growth inhibition [2] -14.7% | viability increase [3] 0.46% | viability [4] 81.3% | viability [5] 81% | inhibition [6] 2.26% | RAM network inhibition [7] 9.46%

CSc1ccc(C2NC(=O)c3c(sc4c3CCN(C)C4)N2)cc1 (configuration not stated)
inactive: growth inhibition [1] -13.2% | growth inhibition [2] -0.305% | viability increase [3] -2.7% | viability [4] 78.2% | viability [5] 92.5% | inhibition [6] -0.285% | RAM network inhibition [7] 4.99%

Cc1ccc(O)c(N=CC2=C(O)c3ccccc3C2=O)c1
inactive: growth inhibition [1] -0.76% | growth inhibition [2] 5.53% | viability increase [3] -3.88% | viability [4] 61.6% | viability [5] 64.2% | inhibition [6] 1.85% | RAM network inhibition [7] 1.92%

Cn1cccc1Cc1nnc(SCC(=O)NCc2ccccc2)n1-c1ccc(F)cc1
inactive: growth inhibition [1] -3.32% | growth inhibition [2] 0.42% | viability increase [3] -3.08% | viability [4] 90.8% | viability [5] 89.8% | inhibition [6] 2.85% | RAM network inhibition [7] 2.8%

CN(C)CCNC(=O)c1cc2cc(Br)ccc2oc1=O
inactive: growth inhibition [1] -22.2% | growth inhibition [2] -8.59% | viability increase [3] -2.26% | viability [4] 81.6% | viability [5] 84.5% | inhibition [6] 0.755% | RAM network inhibition [7] 2.26%

Cc1ccc(C2CC(c3cccc(C)c3)n3ncnc3N2)cc1 (configuration not stated)
inactive: growth inhibition [1] 3.83% | growth inhibition [2] 15.5% | viability increase [3] -0.97% | viability [4] 85.7% | viability [5] 86.1% | inhibition [6] 0.45% | RAM network inhibition [7] 4.74%

Cc1ccc(-n2nnc3c(=O)n(CC(=O)OCc4ccccc4)cnc32)cc1
inactive: growth inhibition [1] -3.74% | growth inhibition [2] -5.4% | viability increase [3] -2.06% | viability [4] 92.6% | viability [5] 91.1% | inhibition [6] 2.02% | RAM network inhibition [7] 6.18%

CC(C)(C)n1nc2c(c1NC(=O)c1ccc(Br)cc1)CS(=O)C2 (configuration not stated)
inactive: growth inhibition [1] -8.25% | growth inhibition [2] -4.19% | viability increase [3] 0.64% | viability [4] 107% | viability [5] 99.2% | inhibition [6] 0.495% | RAM network inhibition [7] -0.53%

Cc1n[nH]c(C)c1S(=O)(=O)N(CC(=O)N1CCc2ccccc21)c1ccc(C(C)C)cc1
inactive: growth inhibition [1] -9.99% | growth inhibition [2] 9.17% | viability increase [3] -7.59% | viability [4] 89.6% | viability [5] 83.3% | inhibition [6] 1.94% | RAM network inhibition [7] 8.57%

Cc1ccc(F)c(NC=C2C(=O)OC(C)(C)OC2=O)c1
inactive: growth inhibition [1] -10.2% | growth inhibition [2] -7.67% | viability increase [3] 0.97% | viability [4] 87.9% | viability [5] 92.8% | inhibition [6] 2.53% | RAM network inhibition [7] 2.44%

COc1cc(C2C(C(=O)Nc3ccc(F)cc3)=C(C)Nc3nc(CCCO)nn32)cc(OC)c1OC (configuration not stated)
inactive: growth inhibition [1] -2.56% | growth inhibition [2] -11.4% | viability increase [3] -1.09% | viability [4] 105% | viability [5] 92.7% | inhibition [6] 2.58% | RAM network inhibition [7] 1.42%

Cc1cc(C(=O)Nc2cccnc2)on1
inactive: growth inhibition [1] -5.72% | growth inhibition [2] -5.71% | viability increase [3] -1.86% | viability [4] 103% | viability [5] 93.4% | inhibition [6] 0.355% | RAM network inhibition [7] 2.08%

CCn1c(C(=O)NC(C)c2ccc3c(c2)OCCO3)cc2sccc21 (configuration not stated)
inactive: growth inhibition [1] -7.09% | growth inhibition [2] -9.22% | viability increase [3] -0.14% | viability [4] 96.1% | viability [5] 82% | inhibition [6] 1.62% | RAM network inhibition [7] 3.22%
